Assay outcomes from PubChem.
TRPC6 act = mouse TRPC6 channel activation | Q61143 | HEK293-TRPC6 membrane potential dye fluorescence; active compounds read high | B-score at 10 µM | 0.13% of 310,000 active | AID 2550;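 active means B-score of the integrated fluorescence ratio above library mean plus 3 SD, and starting fluorescence ratio within library mean plus 5 SD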;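 further: higher score means more depolarization so channel activation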
TRPC6 inhibitor = inhibitors of mouse TRPC6 channel; 1.1% of 310,000 active; HEK293-TRPC6, membrane potential dye, ACh-evoked depolarization; active compounds read low; B-score at 10 µM;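 active means B-score under library mean minus 3 SD, initial fluorescence not abnormally high, positive integrated signal ratio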;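 further: B-score derived from integrated fluorescence ratio over the kinetic read; more negative B-score means stronger inhibition of depolarization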
TRPC4 inh = TRPC4 (mouse) channel inhibition; 0.39% of 300,000 active; Q9QUQ5; HEK293 TRPC4beta/mu-opioid, DAMGO-evoked Fluo4 calcium flux; active compounds read low; AID 2247; B-score at 10 µM;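 active means B-score over 3 SD under the library average, no early fluorescence shift, positive overall ratio signal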
Target sequence (Q9QUQ5 whole entry, looked up): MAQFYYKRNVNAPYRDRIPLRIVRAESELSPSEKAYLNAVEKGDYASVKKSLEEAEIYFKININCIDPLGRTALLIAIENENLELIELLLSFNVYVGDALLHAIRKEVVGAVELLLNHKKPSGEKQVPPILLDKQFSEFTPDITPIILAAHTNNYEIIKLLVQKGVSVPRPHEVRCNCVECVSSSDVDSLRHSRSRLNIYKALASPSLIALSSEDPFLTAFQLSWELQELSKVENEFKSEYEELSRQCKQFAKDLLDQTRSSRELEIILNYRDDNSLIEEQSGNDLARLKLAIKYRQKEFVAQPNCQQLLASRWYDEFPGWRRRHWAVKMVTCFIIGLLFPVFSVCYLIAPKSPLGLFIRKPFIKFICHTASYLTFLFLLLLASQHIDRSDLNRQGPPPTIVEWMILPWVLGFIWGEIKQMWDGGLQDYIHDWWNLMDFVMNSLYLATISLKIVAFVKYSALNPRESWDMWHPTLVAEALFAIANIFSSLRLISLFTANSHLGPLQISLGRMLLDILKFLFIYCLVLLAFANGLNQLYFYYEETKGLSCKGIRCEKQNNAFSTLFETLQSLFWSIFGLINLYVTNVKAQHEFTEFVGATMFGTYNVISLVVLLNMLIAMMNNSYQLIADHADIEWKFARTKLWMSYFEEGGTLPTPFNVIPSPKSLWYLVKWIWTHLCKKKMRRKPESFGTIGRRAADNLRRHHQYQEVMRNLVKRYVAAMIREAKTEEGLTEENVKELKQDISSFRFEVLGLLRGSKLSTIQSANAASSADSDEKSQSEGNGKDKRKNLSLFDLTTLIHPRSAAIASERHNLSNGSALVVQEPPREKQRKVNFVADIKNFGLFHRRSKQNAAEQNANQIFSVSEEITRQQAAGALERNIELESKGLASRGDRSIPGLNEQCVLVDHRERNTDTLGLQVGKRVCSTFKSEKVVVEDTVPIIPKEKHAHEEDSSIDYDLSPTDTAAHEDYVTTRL
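Material: HEK293 cells with stable TRPC4beta plus mu-opioid receptor expression; probe or stimulus: DAMGO in two steps, submaximal then maximal; technique: Fluo4 calcium fluorescence by kinetic imaging, 5 s 1 Hz baseline; measure: integrated fluorescence ratio relative to baseline, converted to per-well B score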
TRPC4 agonist = opens the mouse TRPC4 cation channel. 0.49% of 310,000 active. AID 2237. HEK293 TRPC4beta/mu-opioid, Fluo4 calcium fluorescence; active compounds read high. B-score at 10 µM. Q9QUQ5;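 active means B-score above 5 SD of library B-scores, and initial fluorescence ratio not above library mean plus 5 SD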;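 further: positive B-score marks a calcium rise read as TRPC4 activation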
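System – HEK293 cells stably co-expressing mouse TRPC4beta and mu-opioid receptor · Signal – Fluo4 calcium-sensitive dye fluorescence, kinetic, 1 Hz baseline · Benchmarks – buffer (low) and maximal DAMGO (high) · Read-out – B score of integrated fluorescence ratio per well · Incubation – dye loading 45 min room temperature, 110 s kinetic read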
TRPC4 PAM = allosteric potentiators of mouse TRPC4 channel; Q9QUQ5; HEK293 TRPC4beta/mu-opioid, DAMGO EC20, Fluo-4 Ca2+ flux; active compounds read high; B-score at 10 µM; 0.42% of 310,000 active; AID 2227;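 active means B-score of calcium response area above 5 SD of library B-scores, with initial fluorescence ratio within 5 SD of library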;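 further: B-score of integrated fluorescence ratio over time as area under calcium response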
TRPC4 sel inh 2 = second check of whether TRPC6 inhibitors also affect mouse TRPC4; 42% of 920 active; HEK293 TRPC4/MOR, membrane potential dye fluorescence; channel activated by saturating DAMGO dose; shares compounds with TRPC6 inhibitor; inhibition, % at 10 µM;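 active means compounds whose fluorescence signal differed from control wells by over 3 SD, either direction, in both duplicate plates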
TRPC4 spec = selectivity of TRPC6 inhibitors: effect on mouse TRPC4. 61% of 920 active. activity change, negative = inhibition, % at 10 µM. shares compounds with TRPC6 inhibitor. HEK293 TRPC4/mu-opioid, membrane potential fluorescence;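 active means rise or fall in signal beyond 3 SD of buffer-only wells in both replicate plates, either sign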;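 further: integrated kinetic ratio of fluorescence range over baseline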
HEK293 MPD ctr 2-1 = parental HEK293 nonspecific activity of TRPC6 inhibitors, second screen | shares compounds with TRPC6 inhibitor | parental HEK293 membrane potential dye fluorescence; maximal acetylcholine challenge after compound addition | signal change vs control, % at 10 µM | 31% of 920 active;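 active means membrane potential signal moving either way by over 3 SD of the maximum-effect control, in both duplicate plates, meaning non-specific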
HEK293 MPD ctr-1 = counter-screen for TRPC6 inhibitors: effect in parental HEK293 cells; shares compounds with TRPC6 inhibitor; parental HEK293 membrane potential dye fluorescence; membrane potential signal change, % at 10 µM; 60% of 920 active; AID 2780;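 active means membrane potential signal shifting up or down by more than 3 SD of buffer-only wells, on both duplicate plates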
HEK293 MPD ctr-2 = checks TRPC6 modulator effects in parental HEK293 cells | 51% of 2,400 active | membrane potential dye fluorescence | shares compounds with TRPC6 inhibitor | membrane potential signal change, % at 10 µM;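 active means membrane potential signal moves up or down beyond 5 SD from buffer-only wells, on both duplicate plates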
HEK293 MPD ctr 2-2 = parental HEK293 nonspecific activity of TRPC6 modulators, second screen; shares compounds with TRPC6 inhibitor; membrane potential dye fluorescence; after compound, maximal acetylcholine stimulation; inhibition, % at 10 µM; 14% of 2,400 active; AID 488926;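 active means membrane potential signal drops by more than 5 SD from the mean control signal, in both duplicate plates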;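 further: plate controls were acetylcholine ECmax control wells for no effect and buffer only wells for full effect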
TRPC4 ctr mod = mouse TRPC4 off-target activity of TRPC6 modulators | 69% of 2,400 active | percent change from control (negative = decrease, positive = increase), % at 10 µM | shares compounds with TRPC6 inhibitor | HEK293 TRPC4/mu-opioid, membrane potential fluorescence;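 active means membrane potential signal moved up or down beyond 5 SD of buffer control wells, in both duplicate plates, actives on both sides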;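 further: plate controls were assay buffer wells for no effect and DAMGO maximal-effect wells for full effect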
TRPC4 ctr inh 2 = mouse TRPC4 off-target activity of TRPC6 modulators, second screen; shares compounds with TRPC6 inhibitor; inhibition, % at 10 µM; 55% of 2,400 active; HEK293 TRPC4/mu-opioid, membrane potential dye fluorescence; stimulated with maximal-effect DAMGO;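 active means drop in membrane potential signal beyond 5 SD of the control wells in both duplicate plates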;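 further: TRPC4 counter screen for TRPC6 hits run under conditions tuned for TRPC6 not TRPC4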
TRPC6 inh conf = mouse TRPC6 inhibitor confirmation. shares compounds with TRPC6 inhibitor. HEK293-TRPC6, membrane potential dye, ACh-evoked depolarization. inhibition, % at 10 µM. 43% of 3,300 active;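 active means fluorescence ratio falls more than 5 SD below the full-stimulation control mean, in both duplicate runs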;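 further: integrated fluorescence ratio of peak minus minimum over baseline after agonist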
TRPC6 act conf = mouse TRPC6 activator confirmation. activation, % at 10 µM. shares compounds with TRPC6 inhibitor. 11% of 2,800 active. HEK293-TRPC6 membrane potential dye fluorescence, FDSS;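 active means ratio signal rise beyond 5 SD above unstimulated control wells' mean, seen in both duplicate runs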;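 further: plate controls were buffer EC0 wells for no effect and acetylcholine ECmax response for full effect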
The depositor's hits bear a star. Shown are actives, neighbours in structure and some others; about 2.3% of the full set was active somewhere.

For Nc1cccc2nc3ccccc3cc12 the results were TRPC6 act inactive, TRPC6 inhibitor -7.24*, TRPC4 inh inactive, TRPC4 agonist inactive, TRPC4 PAM inactive, TRPC4 sel inh 2 23.0%*, TRPC4 spec -35.6%*, HEK293 MPD ctr 2-1 18.0%*, HEK293 MPD ctr-1 -413.0%*, TRPC6 inh conf 82.8%* and TRPC6 act conf inactive.
`CCC(C(=O)OCC(=O)Nc1c(Cl)cccc1Cl)c1ccccc1` (stereo not given) gave TRPC6 act inactive, TRPC6 inhibitor inactive, TRPC4 inh inactive, TRPC4 agonist inactive and TRPC4 PAM inactive.
N#Cc1cc2sc3nnc(-c4ccncc4)n3c2cc1C#N was read as TRPC6 act inactive, TRPC6 inhibitor -8.18*, TRPC4 inh inactive, TRPC4 agonist inactive, TRPC4 PAM inactive, HEK293 MPD ctr-2 -367.5%*, HEK293 MPD ctr 2-2 85.5%*, TRPC4 ctr mod -68.5%*, TRPC4 ctr inh 2 82.5%*, TRPC6 inh conf 47.0%* and TRPC6 act conf inactive.
`Cc1ccc([N+](=O)[O-])cc1NC(=O)CSc1nncn1-c1ccccn1` gave TRPC6 act inactive, TRPC6 inhibitor inactive, TRPC4 inh inactive, TRPC4 agonist inactive and TRPC4 PAM inactive.
`COc1cc(-c2cc[n+](C)cc2)ccc1O` gave TRPC6 act inactive, TRPC6 inhibitor -5.95*, TRPC4 inh inactive, TRPC4 agonist inactive, TRPC4 PAM inactive, HEK293 MPD ctr-2 -329.0%*, HEK293 MPD ctr 2-2 inactive, TRPC4 ctr mod -53.0%*, TRPC4 ctr inh 2 inactive, TRPC6 inh conf inactive and TRPC6 act conf inactive.
Screening COc1cc(C(=O)NCCC(=O)NC(C)CCc2ccccc2)cc(OC)c1OC (stereo not given) returned TRPC6 act inactive, TRPC6 inhibitor inactive, TRPC4 inh inactive, TRPC4 agonist inactive and TRPC4 PAM inactive.
CCC/C=N/NC(=O)C1COc2ccccc2O1 (stereo not given) was read as TRPC6 act inactive, TRPC6 inhibitor inactive, TRPC4 inh inactive, TRPC4 agonist inactive and TRPC4 PAM inactive.
`COc1ccc(-c2cc(=Nc3ccc(C)cc3)c3ccccc3o2)cc1` gave TRPC6 act inactive, TRPC6 inhibitor -8.77*, TRPC4 inh inactive, TRPC4 agonist inactive, TRPC4 PAM inactive, TRPC4 sel inh 2 inactive, TRPC4 spec -11.9%*, HEK293 MPD ctr 2-1 inactive, HEK293 MPD ctr-1 inactive, TRPC6 inh conf inactive and TRPC6 act conf inactive.
`CSCC[C@H](NC(=O)N1CCn2c1nc1ccccc12)C(=O)N1CCCCC1` gave TRPC6 act inactive, TRPC6 inhibitor inactive, TRPC4 inh inactive, TRPC4 agonist inactive and TRPC4 PAM inactive.
For CCc1ccc(S(=O)(=O)/N=C2\C=C(Nc3ccc(C(=O)O)cc3)C(=O)c3ccccc32)cc1 the results were TRPC6 act inactive, TRPC6 inhibitor -6.89*, TRPC4 inh inactive, TRPC4 agonist inactive, TRPC4 PAM inactive, HEK293 MPD ctr-2 -119.5%*, HEK293 MPD ctr 2-2 inactive, TRPC4 ctr mod -26.0%*, TRPC4 ctr inh 2 68.0%*, TRPC6 inh conf 36.0%* and TRPC6 act conf inactive.
`Cc1sc(NC(=O)c2sc3nc4c(C)cccc4cc3c2N)c(C#N)c1C` gave TRPC6 act 13.3*, TRPC6 inhibitor inactive, TRPC4 inh inactive, TRPC4 agonist inactive, TRPC4 PAM inactive, HEK293 MPD ctr-2 inactive, HEK293 MPD ctr 2-2 inactive, TRPC4 ctr mod 13.0%*, TRPC4 ctr inh 2 inactive, TRPC6 inh conf inactive and TRPC6 act conf inactive.
Cc1ccc(NC(=O)c2cccc3c2-c2ccccc2C3=O)cc1C was read as TRPC6 act inactive, TRPC6 inhibitor -7.35*, TRPC4 inh inactive, TRPC4 agonist inactive, TRPC4 PAM inactive, TRPC4 sel inh 2 inactive, TRPC4 spec inactive, HEK293 MPD ctr 2-1 inactive, HEK293 MPD ctr-1 inactive, TRPC6 inh conf inactive and TRPC6 act conf inactive.
`COC(=O)c1[nH]c2cc(C)ccc2c1NC(=O)CN1CCCc2ccccc21` gave TRPC6 act inactive, TRPC6 inhibitor -11*, TRPC4 inh inactive, TRPC4 agonist inactive, TRPC4 PAM inactive, TRPC4 sel inh 2 inactive, TRPC4 spec -10.5%*, HEK293 MPD ctr 2-1 inactive, HEK293 MPD ctr-1 inactive, TRPC6 inh conf inactive and TRPC6 act conf inactive.
COc1ccc(C(=O)N/N=C/c2ccc(OC)c(CN3CCc4cc(OC)c(OC)cc4C3C)c2)cc1 (stereo not given) was read as TRPC6 act inactive, TRPC6 inhibitor inactive, TRPC4 inh inactive, TRPC4 agonist inactive and TRPC4 PAM inactive.
COc1ccccc1Nc1c2c(nc3ccccc13)CCC2 was read as TRPC6 act inactive, TRPC6 inhibitor inactive, TRPC4 inh inactive, TRPC4 agonist inactive and TRPC4 PAM inactive.
For Cn1c(=O)[nH]c(=O)c2c1nc([N+](=O)[O-])n2Cc1ccccc1 the results were TRPC6 act inactive, TRPC6 inhibitor inactive, TRPC4 inh inactive, TRPC4 agonist inactive and TRPC4 PAM inactive.
